The list is not random: actives were taken first. Their share in the collection is about 4.7%.
aSyn UTR inh: MLPCN primary screen, SNCA 5' untranslated region. 300,000 tested, 0.82% active. inhibition, % (tested at 7.5 µM). AID 1813. alpha-synuclein 5'UTR reporter, inhibitor activity; in the data active = inhibition above about 60%; inconclusive = no clear call, values can overlap the other calls;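 also: H4 neuroglioblastoma cells stably carrying SNCA 5'UTR luciferase fusion; 0% = DMSO wells and 100% = positive control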
Jurkat NFkB inh: inhibitors of the PMA/ionomycin-induced NF-kB reporter in Jurkat cells; PMA/ionomycin-induced NF-kB luciferase reporter, luminescence; inhibition, % at 4 µM; 330,000 tested, 0.53% active; in the data active = inhibition above about 50%
697 NFkB inh: lowers PMA/ionomycin-induced NF-kB signal in 697 B cells. 330,000 tested, 0.33% active. inhibition, % at 4 µM. 697 B-cell NF-kB luciferase reporter, 16 h; in the data active = inhibition above about 35%
VIM-2 inhibitor: blocks Pseudomonas aeruginosa VIM-2 metallo-beta-lactamase; purified VIM-2, nitrocefin hydrolysis, epi-absorbance fluorescence; inhibition, % at 5.6 µM; 290,000 tested, 0.89% active; AID 1527;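 active = inhibition above the mean of all tested compounds plus 3 SD, cutoff set per screening run, cut at about 7.5% in these data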;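 also: red hydrolysis product quenches plate fluorescence so inhibitors raise well fluorescence; 0% = enzyme with DMSO and 100% = DMSO without enzyme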
IMP-1 inh: blocks Pseudomonas aeruginosa IMP-1 metallo-beta-lactamase; inhibition, % at 5.6 µM; 290,000 tested, 0.45% active; AID 1556; purified IMP-1, nitrocefin hydrolysis, epi-absorbance fluorescence;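 active = inhibition above the mean plus 3 SD of all compounds in the same screening run, cut at about 4.5% in these data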;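 also: 0% = IMP-1 with DMSO and 100% = DMSO wells lacking enzyme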
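System: Purified IMP-1 | Read-out basis: Percent enzyme inhibition | Controls: IMP-1 with DMSO as 0%, enzyme-free DMSO as 100% | Replicates: One well per compound | Doses: 5.6 µM nominal single concentration | Detection: Epi-absorbance fluorescence, 480 nm excitation, 530 nm emission | Incubation: 25 °C, 15 min preincubation, 25 min reaction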
Mdm2 MdmX PPI: disrupts the human Mdm2-MdmX interaction; AID 485346; SaOS-2 split-luciferase Mdm2/MdmX complementation, luminescence; 330,000 tested, 3% active; inhibition, % at 8 µM; O15151+Q00987;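 active = inhibition of at least 50% at 8 µM in the primary screen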
Mdm2 MdmX conf: human Mdm2/MdmX binding inhibition, confirmed; AID 489028; shares compounds with Mdm2 MdmX PPI; inhibition, % at 8 µM; luminescent assay; 10,000 tested, 55% active; in the data active = inhibition above about 40%
FLuc counter: counter-screen for Mdm2/MdmX inhibitors: full-length luciferase; shares compounds with Mdm2 MdmX PPI; SaOS-2 full-length luciferase counterscreen, luminescence; inhibition, % at 8 µM; 6,200 tested, 77% active; AID 504607;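 active = mean inhibition at 8 µM reaching about 37%, which flags the compound as non-specific, limit read from the data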;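 also: p53-null SaOS-2 cells with luciferase driven by a doxycycline-inducible promoter; compound on cells about two nights before reading with doxycycline added after day one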
* hit, by the source's call; ? = inconclusive; . = no result shown.

SMILES	aSyn UTR inh	Jurkat NFkB inh	697 NFkB inh	VIM-2 inhibitor	IMP-1 inh	Mdm2 MdmX PPI	Mdm2 MdmX conf	others
C#C[C@@]1(O)CCC2C3CCC4=C/C(=N/OCC(=O)NC(CCC(N)=O)C(=O)O)CC[C@]4(C)C3CC[C@@]21C (some centres not stated)	4.7	-15.9	-14.8	-1.6	-1.0	3.7	.
COc1cccc(-c2nn(CCC#N)cc2C(=O)Nc2ccccc2Cl)c1	-5.0	26.5	1.0	-2.0	-3.1	16.4	.
FC(F)(F)c1ccc2c(c1)nnn2C1CCN(Cc2nnnn2Cc2ccccc2)CC1	28.4	13.6	8.4	-4.9	-3.1	10.7	.
CC(=O)Nc1ccccc1OP1(=O)COc2ccccc2OC1	-24.9	-10.0	-11.7	-4.4	-1.9	6.4	.
CCCCCCC(=O)N/N=C/c1c(O)n(CCc2ccccc2)c(=O)[nH]c1=O	.	-12.6	15.8	-3.4	-4.1	59.1*	35.8
Cc1ccc(Cn2nnnc2CN2CCC(n3nnc4cc(C(F)(F)F)ccc43)CC2)cc1	36.0	-5.5	-15.2	-0.5	-1.3	70.6*	28.1
O=C(N/N=C/c1c(O)n(CCc2ccccc2)c(=O)[nH]c1=O)c1ccccc1O	0.3	0.9	20.2	-3.7	-5.4	-2.1	.
CCCCCCC(=O)N/N=C/c1c(O)n(C(C)CC)c(=S)[nH]c1=O (configuration not stated)	.	-0.4	3.3	-3.3	-3.1	57.5*	14.3
CCCCCCC(=O)N/N=C/c1c(O)n(C2CC2)c(=S)[nH]c1=O	2.0	3.5	16.4	-3.7	-4.1	4.8	.
CC(C)[C@H]1C(=O)O[C@H](C(C)C)C(=O)N(C)[C@@H](C(C)C)C(=O)O[C@H](C(C)C)C(=O)N(C)[C@@H](C(C)C)C(=O)O[C@H](C(C)C)C(=O)N1C	85.7*	9.8	-31.9	-4.1	-2.7	95.3*	88.2*	FLuc counter=48.5*
O=C1c2ccccc2C2(c3ccc(Cl)cc3)NCCN12 (configuration not stated)	4.0	-10.8	-5.3	-0.7	-4.6	-1.3	.
O=C1CN=C(c2ccc(Br)cc2)c2oc3ccccc3c2N1	29.2	-2.9	-3.1	-1.7	-3.0	58.3*	22.1
CN(C)c1ccc(/C=C/c2cc[n+](C)c3ccccc23)cc1	.	.	.	-2.5	-4.2	.	.
CN(C)c1ccc(/C=C/C=C/c2sc3ccccc3[n+]2C)cc1	?	20.4	-44.4	-3.0	-4.6	82.3*	61.6*	FLuc counter=44.8*

Assay outcomes: PubChem BioAssay, several laboratories
